How the values were obtained:
Set-up in all cases: dose 5 mg/kg, dosed compound name [14C]CS-1036, route oral
Conditions in all cases: in vivo
Small intestine [1] = test: Drug uptake in albino F344/DuCrlCrlj rat small intestine at 5 mg/kg, po after 24 hrs by liquid scintillation counting; assay type: ADME, organism-based
[2] = Drug uptake in albino F344/DuCrlCrlj rat urinary bladder assessed as ng equivalent of CS-1036 at 5 mg/kg, po after 1 hr by liquid scintillation counting; assay type: ADME, organism-based
Adrenal gland [3] = test: Drug uptake in albino F344/DuCrlCrlj rat adrenal gland assessed as ng equivalent of CS-1036 at 5 mg/kg, po after 168 hrs by liquid scintillation counting; assay type: ADME, organism-based
Aorta [4] = test: Drug uptake in albino F344/DuCrlCrlj rat aorta assessed as ng equivalent of CS-1036 at 5 mg/kg, po after 4 hrs by liquid scintillation counting; assay type: ADME, organism-based
Aorta [5] = test: Drug uptake in albino F344/DuCrlCrlj rat aorta at 5 mg/kg, po after 8 hrs by liquid scintillation counting; assay type: ADME, organism-based
Kidney = test: Drug uptake in albino F344/DuCrlCrlj rat kidney at 5 mg/kg, po after 24 hrs by liquid scintillation counting; assay type: ADME, organism-based
Lung = test: Drug uptake in albino F344/DuCrlCrlj rat lung at 5 mg/kg, po after 1 hr by liquid scintillation counting; assay type: ADME, organism-based
Spleen [6] = test: Drug uptake in albino F344/DuCrlCrlj rat spleen at 5 mg/kg, po after 4 hrs by liquid scintillation counting; assay type: ADME, organism-based
[7] = Drug uptake in albino F344/DuCrlCrlj rat eyeball at 5 mg/kg, po after 24 hrs by liquid scintillation counting; assay type: ADME, organism-based
[8] = Drug uptake in albino F344/DuCrlCrlj rat brown fat at 5 mg/kg, po after 336 hrs by liquid scintillation counting; assay type: ADME, organism-based, Brown adipose tissue
[9] = Drug uptake in albino F344/DuCrlCrlj rat trachea assessed as ng equivalent of CS-1036 at 5 mg/kg, po after 24 hrs by liquid scintillation counting; assay type: ADME, organism-based
[10] = Drug uptake in albino F344/DuCrlCrlj rat eyeball at 5 mg/kg, po after 1 hr by liquid scintillation counting; assay type: ADME, organism-based
Stomach [11] = test: Drug uptake in albino F344/DuCrlCrlj rat stomach at 5 mg/kg, po after 4 hrs by liquid scintillation counting; assay type: ADME, organism-based
Stomach [12] = test: Drug uptake in albino F344/DuCrlCrlj rat stomach assessed as ng equivalent of CS-1036 at 5 mg/kg, po after 8 hrs by liquid scintillation counting; assay type: ADME, organism-based
Blood [13] = test: Drug uptake in albino F344/DuCrlCrlj rat blood assessed as ng equivalent of CS-1036 at 5 mg/kg, po after 4 hrs by liquid scintillation counting; assay type: ADME, organism-based
Summary of the method: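 Male F344/DuCrlCrlj rats (159–167 g; n = 3 per time point) received a single oral dose of [14C]CS-1036 at 5 mg/kg. Blood was taken from the abdominal aorta at 1, 4, 8, 24, 72, 168 and 336 h. Radioactivity was counted by LSC with external-standard efficiency correction. Results were converted to ng equivalent of CS-1036/ml using specific activity and sample volume, and reported as mean + S.D.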

[14] = Drug uptake in albino F344/DuCrlCrlj rat epididymis assessed as ng equivalent of CS-1036 at 5 mg/kg, po after 1 hr by liquid scintillation counting; assay type: ADME, organism-based
Adrenal gland [15] = test: Drug uptake in albino F344/DuCrlCrlj rat adrenal gland at 5 mg/kg, po after 1 hr by liquid scintillation counting; assay type: ADME, organism-based
Blood [16] = test: Drug uptake in albino F344/DuCrlCrlj rat blood at 5 mg/kg, po after 8 hrs by liquid scintillation counting; assay type: ADME, organism-based
Summary of the method: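 Male rats (159–167 g; n = 3) received a single oral dose of [14C]CS-1036 at 5 mg/kg. Blood was drawn from the abdominal aorta at 1, 4, 8, 24, 72, 168 and 336 h. Radioactivity was counted by LSC with external-standard efficiency correction. Results are expressed as ng equivalent/ml from the specific activity and sample volume; mean + S.D.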

Adrenal gland [17] = test: Drug uptake in albino F344/DuCrlCrlj rat adrenal gland at 5 mg/kg, po after 8 hrs by liquid scintillation counting; assay type: ADME, organism-based
[18] = Drug uptake in albino F344/DuCrlCrlj rat fat assessed as ng equivalent of CS-1036 at 5 mg/kg, po after 24 hrs by liquid scintillation counting; assay type: ADME, organism-based, Adipose tissue
Summary of the method: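 Male F344/DuCrlCrlj rats (bought at 7 weeks, acclimatized 5–6 days; 159–167 g; n = 3 per time point) received a single oral dose of [14C]CS-1036 at 5 mg/kg. White adipose tissue was collected after abdominal aortic bleeding at 1, 4, 8, 24, 72, 168 or 336 h. Samples were counted by LSC with external-standard efficiency correction. Results were converted to ng equivalents per g from specific activity and sample weight.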

Heart [19] = test: Drug uptake in albino F344/DuCrlCrlj rat heart at 5 mg/kg, po after 1 hr by liquid scintillation counting; assay type: ADME, organism-based
Adrenal gland [20] = test: Drug uptake in albino F344/DuCrlCrlj rat adrenal gland at 5 mg/kg, po after 4 hrs by liquid scintillation counting; assay type: ADME, organism-based
Heart [21] = test: Drug uptake in albino F344/DuCrlCrlj rat heart assessed as ng equivalent of CS-1036 at 5 mg/kg, po after 72 hrs by liquid scintillation counting; assay type: ADME, organism-based
Thymus = test: Drug uptake in albino F344/DuCrlCrlj rat thymus at 5 mg/kg, po after 72 hrs by liquid scintillation counting; assay type: ADME, organism-based
Small intestine [22] = test: Drug uptake in albino F344/DuCrlCrlj rat small intestine at 5 mg/kg, po after 72 hrs by liquid scintillation counting; assay type: ADME, organism-based
Liver = test: Drug uptake in albino F344/DuCrlCrlj rat liver at 5 mg/kg, po after 336 hrs by liquid scintillation counting; assay type: ADME, organism-based
[23] = Drug uptake in albino F344/DuCrlCrlj rat trachea assessed as ng equivalent of CS-1036 at 5 mg/kg, po after 168 hrs by liquid scintillation counting; assay type: ADME, organism-based
[24] = Drug uptake in albino F344/DuCrlCrlj rat mandibular gland at 5 mg/kg, po after 1 hr by liquid scintillation counting; assay type: ADME, organism-based
Spleen [25] = test: Drug uptake in albino F344/DuCrlCrlj rat spleen assessed as ng equivalent of CS-1036 at 5 mg/kg, po after 72 hrs by liquid scintillation counting; assay type: ADME, organism-based
Zone of skin = test: Drug uptake in albino F344/DuCrlCrlj rat skin at 5 mg/kg, po after 168 hrs by liquid scintillation counting; assay type: ADME, organism-based
[26] = Drug uptake in albino F344/DuCrlCrlj rat eyeball assessed as ng equivalent of CS-1036 at 5 mg/kg, po after 4 hrs by liquid scintillation counting; assay type: ADME, organism-based
Harderian gland = test: Drug uptake in albino F344/DuCrlCrlj rat harderian gland assessed as ng equivalent of CS-1036 at 5 mg/kg, po after 1 hr by liquid scintillation counting; assay type: ADME, organism-based
Heart [27] = test: Drug uptake in albino F344/DuCrlCrlj rat heart at 5 mg/kg, po after 24 hrs by liquid scintillation counting; assay type: ADME, organism-based
Heart [28] = test: Drug uptake in albino F344/DuCrlCrlj rat heart assessed as ng equivalent of CS-1036 at 5 mg/kg, po after 336 hrs by liquid scintillation counting; assay type: ADME, organism-based

Radiolabel recovery (Small intestine [1]): 94.4 ngequiv/g
Radiolabel recovery [2]: 520 ngequiv/g
Radiolabel recovery (Adrenal gland [3]): 93 ngequiv/g
Radiolabel recovery (Aorta [4]): 13.3 ngequiv/g
Radiolabel recovery (Aorta [5]): 57.3 ngequiv/g
Radiolabel recovery (Kidney): 137 ngequiv/g
Radiolabel recovery (Lung): 47.1 ngequiv/g
Radiolabel recovery (Spleen [6]): 35.1 ngequiv/g
Radiolabel recovery [7]: 17.4 ngequiv/g
Radiolabel recovery [8]: 54.3 ngequiv/g
Radiolabel recovery [9]: 7.1 ngequiv/g
Radiolabel recovery [10]: 17.7 ngequiv/g
Radiolabel recovery (Stomach [11]): 129 ngequiv/g
Radiolabel recovery (Stomach [12]): 59 ngequiv/g
Radiolabel recovery (Blood [13]): 16.3 ngequiv/ml
Radiolabel recovery [14]: 2.8 ngequiv/g
Radiolabel recovery (Adrenal gland [15]): 32.2 ngequiv/g
Radiolabel recovery (Blood [16]): 22.1 ngequiv/ml
Radiolabel recovery (Adrenal gland [17]): 66.1 ngequiv/g
Radiolabel recovery [18]: 21 ngequiv/g
Radiolabel recovery (Heart [19]): 27.9 ngequiv/g
Radiolabel recovery (Adrenal gland [20]): 33.3 ngequiv/g
Radiolabel recovery (Heart [21]): 9.2 ngequiv/g
Radiolabel recovery (Thymus): 48.3 ngequiv/g
Radiolabel recovery (Small intestine [22]): 41.3 ngequiv/g
Radiolabel recovery (Liver): 7.76 ngequiv/g
Radiolabel recovery [23]: 10.4 ngequiv/g
Radiolabel recovery [24]: 43.4 ngequiv/g
Radiolabel recovery (Spleen [25]): 19.5 ngequiv/g
Radiolabel recovery (Zone of skin): 53.3 ngequiv/g
Radiolabel recovery [26]: 4.8 ngequiv/g
Radiolabel recovery (Harderian gland): 4.3 ngequiv/g
Radiolabel recovery (Heart [27]): 41.7 ngequiv/g
Radiolabel recovery (Heart [28]): 3.63 ngequiv/g
Compound: C[C@H]1O[C@@H](O[C@H]2[C@H](O)[C@@H](O)[C@@H](O[14C@H]3[14C@H](O)[14CH2]N[14C@@H]3[14CH2]O)O[C@@H]2CO)[C@H](O)[C@@H](O)[C@@H]1O
